pEC50, pIC50: −log10 of the molar value.
Experiments:
[1] = system: Trypanosoma brucei rhodesiense; assay: Effective dose required to inhibit the growth of Trypanosoma brucei rhodesiense; format: functional; conditions: read-out: ED50 (the source's name)
Procedure, shortened: (§1)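 Bloodstream-form trypomastigotes of strain STIB 900 were grown in HMI-18 with nonessential amino acids, glucose and 15% heat-inactivated FCS at 37 °C, 5% CO2. Compounds were given as serial dilutions, in triplicate, from 1 × 10^4 cells/well. Cultures ran 72 h before Alamar Blue read-out, and ED50 was fitted.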

[2] = system: protein farnesyltransferase (Trypanosoma brucei); assay: Inhibition of against Trypanosoma brucei protein farnesyltransferase at 50 nM concentration
[3] = system: Trypanosoma brucei brucei; assay: Effective dose required to inhibit the growth of Trypanosoma brucei; format: functional; conditions: read-out: ED50 (the source's name)
Procedure, shortened: (§2)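 Bloodstream-form strain 427 was grown in HMI-9 with 10% FBS at 37 °C, 5% CO2. Cells were seeded at 1 × 10^4 trypomastigotes/well in triplicate, with serial dilutions from 20 mM DMSO stocks. Growth was read with Alamar Blue at 48 h, pentamidine served as positive control, and ED50 was fitted from the curves.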

NIH3T3 [4] = assay: Effective dose against murine 3T3 fibroblasts cells; format: functional; conditions: Mus musculus, read-out: ED50 (the source's name)
Procedure, shortened: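 Murine 3T3 fibroblasts were grown in RPMI 1640 with 10% FBS and held 72 h with compound at 37 °C, 5% CO2.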

[5] = system: protein farnesyltransferase (Trypanosoma brucei); assay: Inhibition of Trypanosoma brucei protein farnesyltransferase at 50 nM (29-41%)
[6] = system: Trypanosoma brucei rhodesiense; assay: Dose required to inhibit growth of Trypanosoma brucei rhodesiense; 14->60 uM; format: functional; conditions: read-out: ED50 (the source's name); procedure, shortened: as §1
[7] = system: Protein farnesyltransferase (Trypanosoma brucei); assay: Inhibition of Trypanosoma brucei protein farnesyltransferase at 50 nM (82-87%)
[8] = system: protein farnesyltransferase (Trypanosoma brucei); assay: Inhibition of Trypanosoma brucei protein farnesyltransferase at 50 nM (0-17%)
[9] = system: Trypanosoma brucei rhodesiense; assay: Dose required to inhibit growth of Trypanosoma brucei rhodesiense; 0.38-0.92 uM; format: functional; conditions: read-out: ED50; procedure, shortened: as §1
[10] = system: Trypanosoma brucei brucei; assay: Dose required to inhibit growth of Trypanosoma brucei; 1-5 uM; format: functional; conditions: read-out: ED50; procedure, shortened: as §2
[11] = system: protein farnesyltransferase (Trypanosoma brucei); assay: Inhibition of Trypanosoma brucei protein farnesyltransferase at 50 nM concentration (65-74%)
[12] = system: Trypanosoma brucei brucei; assay: Dose required to inhibit growth of Trypanosoma brucei; 0.5-5 uM; format: functional; conditions: read-out: ED50; procedure, shortened: as §2
[13] = system: Trypanosoma brucei rhodesiense; assay: Dose required to inhibit growth of Trypanosoma brucei rhodesiense; 0.14-0.8 uM; format: functional; conditions: read-out: ED50 (the source's name); procedure, shortened: as §1
[14] = system: protein farnesyltransferase (Trypanosoma brucei); assay: Inhibition of Trypanosoma brucei protein farnesyltransferase at 50 nM (0-14%)
[15] = target: protein farnesyltransferase (Trypanosoma brucei); assay: Inhibition of Trypanosoma brucei protein farnesyltransferase
NIH3T3 [16] = assay: Dose required against murine 3T3 fibroblasts cells; 1-10 uM; format: functional; conditions: Mus musculus, read-out: ED50 (the source's name)
[17] = system: Trypanosoma brucei brucei; assay: Dose required to inhibit growth of Trypanosoma brucei; 1-10 uM; format: functional; conditions: read-out: ED50 (the source's name); procedure, shortened: as §2

| pEC50 [1] | inhibition [2] | pEC50 [3] | SMILES | pEC50 (NIH3T3 [4]) | also measured |
| --- | --- | --- | --- | --- | --- |
| 5.52 | 17.1% | < 5.00 | CSCNC(=O)c1ccc(NCc2cncn2Cc2ccc(C#N)cc2)cc1-c1ccccc1 | < 5.00 | – |
| < 4.22 | – | < 5.00 | CSCC[C@H](NC(=O)c1ccc(NCc2cncn2Cc2ccccc2C)cc1-c1ccccc1)C(=O)O | < 5.00 | inhibition [5]: ≤ 41% |
| – | – | < 5.00 | CSCC[C@H](NC(=O)c1ccc(NCc2cncn2Cc2ccc([N+](=O)[O-])cc2)cc1-c1ccccc1)C(=O)O | < 5.00 | pEC50 [6]: < 4.22; inhibition [7]: 87% |
| 8.82 | 66.2% | 7.00 | COC(=O)[C@H](CCSC)NC(=O)c1ccc(CN(Cc2c[nH]cn2)Cc2c[nH]cn2)cc1-c1ccccc1C | < 5.00 | – |
| – | – | – | COC(=O)[C@H](CCSC)NC(=O)c1ccc(NCc2cncn2Cc2cccc(Cl)c2)cc1-c1ccccc1 | < 5.00 | inhibition [8]: ≤ 17%; pEC50 [9]: ≥ 6.04; pEC50 [10]: ≥ 5.30 |
| – | 4.5% | – | CSCC[C@H](NC(=O)c1ccc(NCc2cn(Cc3ccc(-c4ccccc4)cc3)cn2)cc1-c1ccccc1)C(=O)O | – | – |
| < 4.22 | – | < 5.00 | CSCC[C@H](NC(=O)c1ccc(NCc2cncn2Cc2cccc(C)c2)cc1-c1ccccc1)C(=O)O | < 5.00 | inhibition [11]: ≤ 74% |
| 5.28 | 8.4% | < 5.00 | CC(C)NC(=O)c1ccc(NCc2cncn2Cc2ccc(C#N)cc2)cc1-c1ccccc1 | < 5.00 | – |
| – | 12% | – | CSCC[C@H](NC(=O)c1ccc(NCc2cn(CC3CCCCC3)cn2)cc1-c1ccccc1)C(=O)O | – | – |
| – | – | – | COC(=O)[C@H](CCSC)NC(=O)c1ccc(NCc2cncn2Cc2cccc(C#N)c2)cc1-c1ccccc1 | < 5.00 | inhibition [8]: ≤ 17%; pEC50 [9]: ≥ 6.04; pEC50 [10]: ≥ 5.30 |
| – | 80.6% | – | CCCCCn1cncc1CNc1ccc(C(=O)N[C@@H](CCSC)C(=O)O)c(-c2ccccc2)c1 | – | – |
| < 4.22 | – | < 5.00 | CSCC[C@H](NC(=O)c1ccc(NCc2cncn2Cc2cccc(C#N)c2)cc1-c1ccccc1)C(=O)O | < 5.00 | inhibition [11]: ≤ 74% |
| – | – | < 5.00 | CSCC[C@H](NC(=O)c1ccc(NCc2cncn2Cc2ccc(C)cc2)cc1-c1ccccc1)C(=O)O | < 5.00 | pEC50 [6]: < 4.22; inhibition [7]: ≤ 87% |
| – | – | – | COC(=O)[C@H](CCSC)NC(=O)c1ccc(NCc2cncn2Cc2cccc(C)c2)cc1-c1ccccc1 | < 5.00 | inhibition [8]: ≤ 17%; pEC50 [9]: ≥ 6.04; pEC50 [10]: ≥ 5.30 |
| – | – | – | COC(=O)[C@H](CCSC)NC(=O)c1ccc(NCc2cncn2Cc2cccc([N+](=O)[O-])c2)cc1-c1ccccc1 | < 5.00 | inhibition [8]: ≤ 17%; pEC50 [9]: ≥ 6.04; pEC50 [10]: ≥ 5.30 |
| – | – | < 5.00 | CSCC[C@H](NC(=O)c1ccc(NCc2cncn2Cc2ccc(Cl)cc2)cc1-c1ccccc1)C(=O)O | < 5.00 | pEC50 [6]: < 4.22; inhibition [7]: ≤ 87% |
| < 4.22 | – | < 5.00 | CSCC[C@H](NC(=O)c1ccc(NCc2cncn2Cc2ccccc2C#N)cc1-c1ccccc1)C(=O)O | < 5.00 | inhibition [5]: ≤ 41% |
| – | 69.8% | – | CSCC[C@H](NC(=O)c1ccc(NCc2cncn2CC2CCCCC2)cc1-c1ccccc1)C(=O)O | – | – |
| – | – | – | COC(=O)[C@H](CCSC)NC(=O)c1ccc(NCc2cncn2Cc2ccc(C#N)cc2)cc1-c1ccccc1 | < 5.00 | pEC50 [12]: ≥ 5.30; pEC50 [13]: ≥ 6.10; inhibition [14]: ≤ 14% |
| – | – | – | COC(=O)[C@H](CCSC)NC(=O)c1ccc(NCc2cncn2Cc2ccc(Cl)cc2)cc1-c1ccccc1 | < 5.00 | pEC50 [12]: ≥ 5.30; pEC50 [13]: ≥ 6.10; inhibition [14]: ≤ 14% |
| – | – | – | COC(=O)[C@H](CCSC)NC(=O)c1ccc(NCc2cncn2Cc2ccc(-c3ccccc3)cc2)cc1-c1ccccc1 | < 5.00 | pEC50 [12]: ≥ 5.30; pEC50 [13]: < 6.85; inhibition [14]: 14% |
| – | 11.5% | – | CCCCCn1cnc(CNc2ccc(C(=O)N[C@@H](CCSC)C(=O)O)c(-c3ccccc3)c2)c1 | – | – |
| – | – | 6.15 | COC(=O)[C@H](CCSC)NC(=O)c1ccc(NC[C@@H](N)CS)cc1-c1ccccc1 | < 4.60 | pIC50 [15]: 7.40 |
| 8.05 | 4.9% | 8.00 | C=COC(=O)[C@H](CCSC)NC(=O)c1ccc(CNCc2c[nH]cn2)cc1-c1ccccc1C | – | pEC50 (NIH3T3 [16]): < 5.00 |

| pEC50 [1] | inhibition [2] | pEC50 [3] | SMILES | pEC50 (NIH3T3 [4]) | also measured |
| --- | --- | --- | --- | --- | --- |
| – | 0% | – | COC(=O)[C@H](CCSC)NC(=O)c1ccc(NCc2cncn2Cc2ccccc2C#N)cc1-c1ccccc1 | < 5.00 | pEC50 [17]: ≥ 5.00 |
| 5.04 | – | < 4.60 | CSCC[C@H](NC(=O)c1ccc(NC[C@@H](N)CS)cc1-c1ccccc1)C(=O)O | < 4.60 | – |
| – | 41.7% | 7.70 | CSCC[C@H](NC(=O)c1ccc(CNCc2c[nH]cn2)cc1-c1ccccc1C)C(=O)OCc1ccccc1 | – | pEC50 (NIH3T3 [16]): < 5.00 |
| 5.52 | 9.1% | < 5.00 | N#Cc1ccc(Cn2cncc2CNc2ccc(C(=O)Nc3cccc([N+](=O)[O-])c3)c(-c3ccccc3)c2)cc1 | < 5.00 | – |
| 8.59 | 41% | 7.60 | COC(=O)[C@H](CCSC)NC(=O)c1ccc(CNCc2c[nH]cn2)cc1-c1ccccc1C | 4.60 | – |
| 5.09 | 1.2% | 5.00 | N#Cc1ccc(Cn2cncc2CNc2ccc(C(=O)NCc3ccccc3)c(-c3ccccc3)c2)cc1 | < 5.00 | – |
| < 4.22 | – | < 5.00 | CSCC[C@H](NC(=O)c1ccc(NCc2cncn2Cc2ccccc2Cl)cc1-c1ccccc1)C(=O)O | < 5.00 | inhibition [5]: ≤ 41% |
| < 4.22 | – | < 5.00 | CSCC[C@H](NC(=O)c1ccc(NCc2cncn2Cc2ccc(C#N)cc2)cc1-c1ccccc1)C(=O)O | < 5.00 | inhibition [7]: ≤ 87% |
| – | 68.5% | < 5.00 | CSCC[C@H](NC(=O)c1ccc(CNCc2[nH]cnc2C)cc1-c1ccccc1C)C(=O)O | < 5.00 | – |
| 6.05 | – | – | CSCC[C@H](NC(=O)c1ccc(CN(Cc2c[nH]cn2)Cc2c[nH]cn2)cc1-c1ccccc1C)C(=O)O | < 5.00 | pEC50 [17]: < 5.00 |
| – | – | – | COC(=O)[C@H](CCSC)NC(=O)c1ccc(NCc2cncn2Cc2ccc([N+](=O)[O-])cc2)cc1-c1ccccc1 | < 5.00 | pEC50 [12]: ≥ 5.30; pEC50 [13]: ≥ 6.10; inhibition [14]: ≤ 14% |
| 7.74 | 4.5% | 7.52 | CSCC[C@H](NC(=O)c1ccc(CNCc2c[nH]cn2)cc1-c1ccccc1C)C(=O)OC1CCCCC1 | – | pEC50 (NIH3T3 [16]): < 5.00 |
| – | 0% | – | COC(=O)[C@H](CCSC)NC(=O)c1ccc(NCc2cncn2Cc2ccccc2C)cc1-c1ccccc1 | < 5.00 | pEC50 [17]: ≥ 5.00 |
| – | 2.2% | < 5.00 | N#Cc1ccc(Cn2cncc2CNc2ccc(C(=O)Nc3cccc(C#N)c3)c(-c3ccccc3)c2)cc1 | < 5.00 | – |
| 5.49 | 18.6% | – | N#Cc1ccc(Cn2cncc2CNc2ccc(C(=O)NCC3CCCCC3)c(-c3ccccc3)c2)cc1 | < 5.00 | pEC50 [17]: < 5.00 |
| 8.52 | 6.2% | 8.30 | CSCC[C@H](NC(=O)c1ccc(CNCc2c[nH]cn2)cc1-c1ccccc1C)C(=O)OC(C)C | 5.00 | – |
| – | – | – | COC(=O)[C@H](CCSC)NC(=O)c1ccc(NCc2cncn2Cc2ccc(C)cc2)cc1-c1ccccc1 | < 5.00 | pEC50 [12]: ≥ 5.30; pEC50 [13]: ≥ 6.10; inhibition [14]: ≤ 14% |
| – | 0% | – | COC(=O)[C@H](CCSC)NC(=O)c1ccc(NCc2cncn2Cc2ccccc2Cl)cc1-c1ccccc1 | < 5.00 | pEC50 [17]: ≥ 5.00 |
| < 4.22 | – | < 5.00 | CSCC[C@H](NC(=O)c1ccc(NCc2cncn2Cc2cccc(Cl)c2)cc1-c1ccccc1)C(=O)O | < 5.00 | inhibition [11]: ≤ 74% |
| 4.35 | 0% | < 5.00 | N#CCNC(=O)c1ccc(NCc2cncn2Cc2ccc(C#N)cc2)cc1-c1ccccc1 | < 5.00 | – |
| 8.30 | 10.4% | 8.00 | CCOC(=O)[C@H](CCSC)NC(=O)c1ccc(CNCc2c[nH]cn2)cc1-c1ccccc1C | 5.00 | – |
| 7.00 | 7% | 6.30 | COC(=O)[C@H](CCSC)NC(=O)c1ccc(CNCc2cncn2Cc2ccc(C#N)cc2)cc1-c1ccccc1C | < 5.00 | – |
| 7.70 | 15.2% | 7.70 | CCCCC(CC)OC(=O)[C@H](CCSC)NC(=O)c1ccc(CNCc2c[nH]cn2)cc1-c1ccccc1C (some centres undefined) | – | pEC50 (NIH3T3 [16]): < 5.00 |
